According to ChEMBL document CHEMBL2331462, “Antiallodynic and analgesic effects of maslinic acid, a pentacyclic triterpenoid from Olea europaea” (J Nat Prod, 2013):
Calls of active or inactive are those of the source.

Columns and labels:
[1] = tested on: Mus musculus; assay: Analgesic activity in CD-1 mouse assessed as inhibition of acetic acid-induced writhing response at 100 mg/kg, sc measured after 30 mins; format: functional, organism-based; set-up: dose 100 mg/kg
Procedure, shortened: (§1)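 Female CD-1 mice (25−30 g), dosed sc interscapularly in 2% Tween 80 in water (5 mL/kg), 30 min before ip 0.6% acetic acid (10 mL/kg). Writhes (torso stretches with back arching and leg extension) counted cumulatively over 30 min. Mean ± SEM of 8−12 mice per group versus vehicle, one-way ANOVA with Bonferroni.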

[2] = tested on: Mus musculus; assay: Antiallodynic activity against capsaicin-induced secondary mechanical pain in CD-1 mouse assessed as paw withdrawal-latency at 100 mg/kg, sc measured after 30 mins post compound administration; format: functional, organism-based; set-up: dose 100 mg/kg
Procedure, shortened: (§2)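 Female CD-1 mice, sc dosing in 2% Tween 80 (5 mL/kg) 30 min before testing. Capsaicin (1 μg in 20 μL 1% DMSO) given ipl; 15 min later a 0.5 g force was applied with an electronic von Frey device ≥5 mm from the injection site toward the toes. Paw withdrawal latency recorded over three trials at 30 s intervals, 50 s cutoff. 8−12 mice per group, two-way ANOVA with Bonferroni.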

[3] = tested on: Mus musculus; assay: Antinociceptive activity in CD-1 mouse assessed as reduction of formalin-induced inflammatory pain at 100 mg/kg, sc administered 15 mins challenge measured after 10 to 50 mins; format: functional, organism-based; set-up: dose 100 mg/kg
[4] = tested on: Mus musculus; assay: Antinociceptive activity in CD-1 mouse assessed as reduction of formalin-induced inflammatory pain at 100 mg/kg, sc administered 15 mins challenge measured up to 5 mins; format: functional, organism-based; set-up: dose 100 mg/kg
[5] = tested on: Mus musculus; assay: Neurotoxicity in CD-1 mouse assessed as impairment in motor coordination at 8 mg/kg, sc measured up to 3 hrs by rotarod test; format: toxicity, organism-based; set-up: dose 8 mg/kg, route subcutaneous; details: in vivo
Procedure, shortened: (§3)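 Female CD-1 mice trained three times on an accelerating rotarod (4 to 40 rpm over 5 min) 24 h before testing. Sc dosing in 2% Tween 80; latency to fall (300 s cutoff) recorded just before and 30, 60, 120 and 180 min after injection. 8−12 mice per group, two-way repeated-measures ANOVA with Bonferroni.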

[6] = tested on: Mus musculus; assay: Antinociceptive activity in CD-1 mouse assessed as reduction of formalin-induced inflammatory pain at 1 % administered topically 15 mins challenge measured after 10 to 50 mins; format: functional, organism-based
Procedure, shortened: (§4)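 Female CD-1 mice, unanesthetized and restrained. 0.1 g of a 1% compound-enriched Carbopol gel (1% Carbopol, 2% triethanolamine, 5% propylene glycol) or vehicle gel was spread on the plantar hindpaw, ipsilateral or contralateral, 15 min before intraplantar formalin (20 μL, 5%). Licking/biting time scored for phase 1 (0−5 min) and phase 2 (10−50 min). 8−12 mice per group.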

[7] = tested on: Mus musculus; assay: Analgesic activity in CD-1 mouse assessed as inhibition of acetic acid-induced writhing response at 64 to 256 mg/kg, sc measured after 30 mins; format: functional, organism-based; procedure, shortened: as §1
[8] = tested on: Mus musculus; assay: Antinociceptive activity in CD-1 mouse assessed as reduction of formalin-induced inflammatory pain at 1 % administered topically 15 mins challenge measured up to 5 mins; format: functional, organism-based; procedure, shortened: as §4
[9] = tested on: Mus musculus; assay: Antiallodynic activity against capsaicin-induced secondary mechanical pain in sc dosed CD-1 mouse assessed as paw withdrawal-latency measured after 30 mins post compound administration; format: functional, organism-based; procedure, shortened: as §2
[10] = tested on: Mus musculus; assay: Neurotoxicity in CD-1 mouse assessed as impairment in motor coordination at 512 mg/kg, sc measured up to 3 hrs by rotarod test; format: toxicity, organism-based; set-up: dose 512 mg/kg, route subcutaneous; details: in vivo; procedure, shortened: as §3
[11] = tested on: Mus musculus; assay: Neurotoxicity in CD-1 mouse assessed as impairment in motor coordination at 64 mg/kg, sc measured up to 3 hrs by rotarod test; format: toxicity, organism-based; set-up: dose 64 mg/kg, route subcutaneous; details: in vivo; procedure, shortened: as §3
[12] = tested on: Mus musculus; assay: Antiallodynic activity against capsaicin-induced secondary mechanical pain in CD-1 mouse assessed as paw withdrawal-latency at 64 mg/kg, sc measured after 30 mins post compound administration; format: functional, organism-based; set-up: dose 64 mg/kg; procedure, shortened: as §2

CC(C)Cc1ccc(C(C)C(=O)O)cc1 (configuration not stated)
inhibition [1]: Active
Activity [2]: inactive
Activity [3]: Active
Activity [4]: inactive

NCC(CC(=O)O)c1ccc(Cl)cc1 (configuration not stated) [BACLOFEN]
Activity [5]: Toxic

CC1(C)CC[C@]2(C(=O)O)CC[C@]3(C)C(=CC[C@@H]4[C@@]5(C)C[C@@H](O)[C@H](O)C(C)(C)[C@@H]5CC[C@]43C)[C@@H]2C1 [MASLINIC ACID]
Activity [6]: Active
inhibition [7]: Active
Activity [8]: inactive
Activity [9]: Dose-dependent effect
Activity [10]: Non-toxic

CC(C)C[C@H](CN)CC(=O)O [PREGABALIN]
Activity [11]: Toxic
Activity [12]: Active
